From ChEMBL document CHEMBL1132295, “Novel euglycemic and hypolipidemic agents. 4. Pyridyl- and quinolinyl-containing thiazolidinediones” (1999)

Assays:
Mus musculus [1] = assay: Percentage reduction in plasma glucose after 6 days p.o. dosing at 30 mg/kg in db/db mice.; assay type: functional; conditions: route oral
Procedure, shortened: (§1)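 Male C57BL/KsJ-db/db mice, 8 weeks old, 4–6 per group, given compound orally once daily for 6 days; vehicle controls received 0.5% CMC (10 mL/kg); rosiglitazone 30 mg/kg as standard. On the last day, retro-orbital blood was taken 1 h post-dose. Plasma glucose and triglyceride were measured by kits. % reduction = [1 − (TT/OT)/(TC/OC)] × 100, using day-0 and control values; mean ± SE, ANOVA, P<0.05.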

Mus musculus [2] = assay: Compound was administered at a dose of 3 mg/kg/day to evaluate the percentage reduction in plasma glucose(PG) after 14 days of treatment in ob/ob mice via oral gavage.
Mus musculus [3] = assay: Compound was administered at a dose of 30 mg/kg/day to evaluate the percentage reduction in plasma glucose(PG) after 14 days of treatment in ob/ob mice via oral gavage.
Mus musculus [4] = assay: Compound was administered at a dose of 3 mg/kg/day to evaluate the percentage reduction in plasma glucose(PG) after 14 days of treatment in db/db mice via oral gavage.
Mus musculus [5] = assay: Compound was administered at a dose of 1 mg/kg/day to evaluate the percentage reduction in plasma triglyceride (TG) after 14 days of treatment in ob/ob mice via oral gavage.
Mus musculus [6] = assay: Compound was administered at a dose of 10 mg/kg/day to evaluate the percentage reduction in plasma triglyceride (TG) after 14 days of treatment in db/db mice via oral gavage.
Mus musculus [7] = assay: Compound was administered at a dose of 10 mg/kg/day to evaluate the percentage reduction in plasma triglyceride (TG) after 14 days of treatment in ob/ob mice via oral gavage.
Mus musculus [8] = assay: Compound was administered at a dose of 3 mg/kg/day to evaluate the percentage reduction in plasma triglyceride (TG) after 14 days of treatment in ob/ob mice via oral gavage.
Mus musculus [9] = assay: Compound was administered at a dose of 1 mg/kg/day to evaluate the percentage reduction in plasma glucose(PG) after 14 days of treatment in ob/ob mice via oral gavage.
Mus musculus [10] = assay: Compound was administered at a dose of 10 mg/kg/day to evaluate the percentage reduction in plasma glucose(PG) after 14 days of treatment in ob/ob mice via oral gavage.
Mus musculus [11] = assay: Compound was administered at a dose of 10 mg/kg/day to evaluate the percentage reduction in plasma glucose(PG) after 14 days of treatment in db/db mice via oral gavage.
Mus musculus [12] = assay: Compound was administered at a dose of 30 mg/kg/day to evaluate the percentage reduction in plasma triglyceride (TG) after 6 days of treatment in db/db mice via oral gavage.; assay type: functional; procedure, shortened: as §1
Mus musculus [13] = assay: Compound was administered at a dose of 30 mg/kg/day to evaluate the percentage reduction in plasma triglyceride (TG) after 14 days of treatment in ob/ob mice via oral gavage.
Mus musculus [14] = assay: Compound was administered at a dose of 30 mg/kg/day to evaluate the percentage reduction in plasma triglyceride (TG) after 6 days of treatment in db/db mice via oral gavage; Not significant.; assay type: functional, organism-based; procedure, shortened: as §1
Mus musculus [15] = assay: Compound was administered at a dose of 3 mg/kg/day to evaluate the percentage reduction in plasma triglyceride (TG) after 14 days of treatment in db/db mice via oral gavage.
Mus musculus [16] = assay: Compound was administered at a dose of 20 mg/kg/day to evaluate the percentage reduction in plasma glucose(PG) after 14 days of treatment in db/db mice via oral gavage.
Mus musculus [17] = assay: Compound was administered at a dose of 20 mg/kg/day to evaluate the percentage reduction in plasma triglyceride (TG) after 14 days of treatment in db/db mice via oral gavage.
Mus musculus [18] = assay: Compound was administered at a dose of 100 mg/kg/day to evaluate the percentage reduction in plasma glucose(PG) after 6 days of treatment in db/db mice via oral gavage.; assay type: functional; procedure, shortened: as §1
Mus musculus [19] = assay: Compound was administered at a dose of 100 mg/kg/day to evaluate the percentage reduction in plasma triglyceride (TG) after 6 days of treatment in db/db mice via oral gavage.; assay type: functional; procedure, shortened: as §1
Mus musculus [20] = assay: Compound was administered at a dose of 100 mg/kg/day to evaluate the percentage reduction in plasma triglyceride (TG) after 6 days of treatment in db/db mice via oral gavage; Not significant.; assay type: functional, organism-based; procedure, shortened: as §1
Mus musculus [21] = assay: Compound was administered at a dose of 100 mg/kg/day to evaluate the percentage reduction in plasma glucose(PG) after 6 days of treatment in db/db mice via oral gavage; Not significant.; assay type: functional, organism-based; procedure, shortened: as §1

## Cl.O=C1NC(=O)C(Cc2ccc(OC[C@@H]3CCCN3c3ccc4ccccc4n3)cc2)S1 (stereo partly drawn)
Mus musculus [1]
  Reduction: 15.75%

## Cl.O=C1NC(=O)/C(=C/c2ccc(OC[C@@H]3CCCN3c3ccccn3)cc2)S1
Mus musculus [2]
  Reduction: 50.2%
Mus musculus [3]
  Reduction: 37.2%
Mus musculus [1]
  Reduction: 70.8%
Mus musculus [4]
  Reduction: 53.8%
Mus musculus [5]
  Reduction: 46.6%
Mus musculus [6]
  Reduction: 43.8%
Mus musculus [7]
  Reduction: 35%
Mus musculus [8]
  Reduction: 39.33%
Mus musculus [9]
  Reduction: 18.8%
Mus musculus [10]
  Reduction: 42.4%
Mus musculus [11]
  Reduction: 61%
Mus musculus [12]
  Reduction: 31.7%
Mus musculus [13]
  Reduction: 53%

## O=C1NC(=O)C(Cc2ccc(OC[C@@H]3CCCN3c3ccc4ccccc4n3)cc2)S1 (stereo partly drawn) [listing 1 of 2 here]
Mus musculus [1]
  Reduction: 72.25%
Mus musculus [12]
  Reduction: 49%

## O=C1NC(=O)C(Cc2ccc(OC[C@@H]3CCCN3c3ccc4ccccc4n3)cc2)S1 (stereo partly drawn) [listing 2 of 2 here]
Mus musculus [14]
  Reduction: Not significant

## Cc1cc(N2CCC[C@H]2COc2ccc(CC3SC(=O)NC3=O)cc2)nc2ccccc12.Cl (stereo partly drawn)
Mus musculus [1]
  Reduction: 25.25%
Mus musculus [12]
  Reduction: 42%

## O=C(O)/C=C\C(=O)O.O=C1NC(=O)/C(=C/c2ccc(OC[C@@H]3CCCN3c3ccccn3)cc2)S1
Mus musculus [2]
  Reduction: 40.25%
Mus musculus [3]
  Reduction: 73%
Mus musculus [15]
  Reduction: 75%
Mus musculus [1]
  Reduction: 63.6%
Mus musculus [4]
  Reduction: 12.75%
Mus musculus [5]
  Reduction: 65.75%
Mus musculus [6]
  Reduction: 78.4%
Mus musculus [7]
  Reduction: 41.5%
Mus musculus [8]
  Reduction: 59%
Mus musculus [9]
  Reduction: 52.4%
Mus musculus [10]
  Reduction: 69.25%
Mus musculus [11]
  Reduction: 49.6%
Mus musculus [12]
  Reduction: 66.4%
Mus musculus [13]
  Reduction: 68.5%

## Cl.O=C1NC(=O)/C(=C/c2ccc(OCC3CN(c4ccccn4)CCO3)cc2)S1 (stereo not drawn)
Mus musculus [1]
  Reduction: 35.5%

## O=C1NC(=O)/C(=C/c2ccc(OCC3CN(c4ccccn4)CCO3)cc2)S1 (stereo not drawn) [listing 1 of 2 here]
Mus musculus [14]
  Reduction: Not significant

## O=C1[N-]C(=O)C(Cc2ccc(OC[C@@H]3CCCN3c3ccc4ccccc4n3)cc2)S1.[Na+] (stereo partly drawn)
Mus musculus [1]
  Reduction: 61.5%
Mus musculus [12]
  Reduction: 24.75%

## O=C1NC(=O)C(Cc2ccc(OCC3CN(c4ccccn4)CCO3)cc2)S1 (stereo not drawn) [listing 1 of 2 here]
Mus musculus [14]
  Reduction: Not significant

## CN(CCOc1ccc(CC2SC(=O)NC2=O)cc1)c1ccccn1 (stereo in doubt; form 1) [ROSIGLITAZONE]
Mus musculus [15]
  Reduction: 47%
Mus musculus [1]; 30 mg/kg
  Reduction: 64.6%
Mus musculus [4]
  Reduction: 41.6%
Mus musculus [6]
  Reduction: 35.25%
Mus musculus [11]
  Reduction: 47.25%
Mus musculus [12]
  Reduction: 41%

## O=C(O)/C=C\C(=O)O.O=C1NC(=O)C(Cc2ccc(OC[C@@H]3CCCN3c3ccccn3)cc2)S1 (stereo partly drawn)
Mus musculus [16]
  Reduction: 41.25%
Mus musculus [15]
  Reduction: 41.5%
Mus musculus [1]
  Reduction: 62.5%
Mus musculus [17]
  Reduction: 34.5%
Mus musculus [4]
  Reduction: 8.5%
Mus musculus [12]
  Reduction: 44.75%

## O=C1[N-]C(=O)C(Cc2ccc(OCC3CN(c4ccccn4)CCO3)cc2)S1.[Na+] (stereo not drawn)
Mus musculus [2]
  Reduction: 35.6%
Mus musculus [15]
  Reduction: 39.25%
Mus musculus [1]
  Reduction: 63.5%
Mus musculus [4]
  Reduction: 34.67%
Mus musculus [6]
  Reduction: 39%
Mus musculus [9]
  Reduction: 30%
Mus musculus [10]
  Reduction: 39.8%
Mus musculus [11]
  Reduction: 66%
Mus musculus [12]
  Reduction: 56.75%

## CN(CCOc1ccc(/C=C2\SC(=O)NC2=O)cc1)c1ccccn1
Mus musculus [18]
  Reduction: 55.5%
Mus musculus [19]
  Reduction: 35%

## O=C1NC(=O)C(Cc2ccc(OC[C@@H]3CCCN3c3ccccn3)cc2)S1 (stereo partly drawn)
Mus musculus [1]
  Reduction: 52.25%
Mus musculus [12]
  Reduction: 65.5%

## O=C1NC(=O)/C(=C/c2ccc(OCCN3CCN(c4ccccn4)CC3)cc2)S1
Mus musculus [18]
  Reduction: 35.75%
Mus musculus [19]
  Reduction: 69.75%

## O=C1NC(=O)C(Cc2ccc(OCC3CN(c4ccccn4)CCO3)cc2)S1 (stereo not drawn) [listing 2 of 2 here]
Mus musculus [1]
  Reduction: 57.5%

## Cl.O=C1NC(=O)C(Cc2ccc(OC[C@@H]3CCCN3c3ccccn3)cc2)S1 (stereo partly drawn)
Mus musculus [1]
  Reduction: 50.5%
Mus musculus [12]
  Reduction: 50.5%

## O=C1NC(=O)/C(=C\c2ccc(OC[C@@H]3CCCN3c3ccccn3)cc2)S1
Mus musculus [18]
  Reduction: 57%
Mus musculus [19]
  Reduction: 77.75%

## O=C1[N-]C(=O)C(Cc2ccc(OC[C@@H]3CCCN3c3ccccn3)cc2)S1.[Na+] (stereo partly drawn)
Mus musculus [1]
  Reduction: 65.5%

## Cc1cc(N2CCC[C@H]2COc2ccc(CC3SC(=O)NC3=O)cc2)nc2ccccc12 (stereo partly drawn)
Mus musculus [1]
  Reduction: 40.5%
Mus musculus [12]
  Reduction: 66.25%

## CN(CCOc1ccc(CC2SC(=O)NC2=O)cc1)c1ccccn1 (stereo in doubt; form 2) [ROSIGLITAZONE]
Mus musculus [1]; 30 mg/kg
  Reduction: 35%
Mus musculus [12]
  Reduction: 40.21%

## O=C1NC(=O)/C(=C/c2ccc(OCC3CN(c4ccccn4)CCO3)cc2)S1 (stereo not drawn) [listing 2 of 2 here]
Mus musculus [18]
  Reduction: 55.25%
Mus musculus [19]
  Reduction: 52.5%

## O=C1[N-]C(=O)/C(=C/c2ccc(OC[C@@H]3CCCN3c3ccccn3)cc2)S1.[Na+]
Mus musculus [1]
  Reduction: 56.5%
Mus musculus [12]
  Reduction: 56%

## Cc1cc(N2CCC[C@H]2COc2ccc(CC3SC(=O)NC3=O)cc2)nc2ccccc12.O=C(O)/C=C\C(=O)O (stereo partly drawn)
Mus musculus [12]
  Reduction: 53%

## O=C1NC(=O)/C(=C/c2ccc(OC[C@@H]3CCCN3c3ccc4ccccc4n3)cc2)S1
Mus musculus [20]
  Reduction: Not significant
Mus musculus [18]
  Reduction: 63.75%

## O=C1NC(=O)/C(=C/c2ccc(OC3CCN(c4ccccn4)CC3)cc2)S1
Mus musculus [18]
  Reduction: 38%
Mus musculus [19]
  Reduction: 40.25%

## Cc1cc(N2CCC[C@H]2COc2ccc(CC3SC(=O)[N-]C3=O)cc2)nc2ccccc12.[Na+] (stereo partly drawn)
Mus musculus [1]
  Reduction: 30.25%
Mus musculus [12]
  Reduction: 58.5%

## O=C1NC(=O)/C(=C/c2ccc(OCC3CCN(c4ccccn4)CC3)cc2)S1
Mus musculus [21]
  Reduction: Not significant
Mus musculus [19]
  Reduction: 27.33%
